The record followed here is ChEMBL document CHEMBL1135704, “Design, synthesis, and evaluation of novel 2-substituted 3-hydroxypyridin-4-ones: structure-activity investigation of metalloenzyme inhibition by iron chelators” (J Med Chem, 2002).

Data set [1] can be described thus: Inhibitory activity against 5-lipoxygenase, by using soybean lipoxygenase spectrophotometric assay. To be noted: concentration not given here. More on the design: concentration or dose not given beside the values. A digest of the protocol:
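Soybean lipoxygenase (10 000 units/mL stock in 0.2 M borate pH 9.0; final 500 units per 3.0 mL) preincubated 30 min at room temperature with chelator at 110 µM iron-binding equivalents or diluent; reaction started with linoleic acid in borate buffer. Linoleic hydroperoxide formation followed at 234 nm (ε 23600 M-1 cm-1); rate versus control gives % inhibition.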

Data set [2] in a line: Partition coefficient (logP). It counts as physicochemical. To be noted: octanol/water. A digest of the protocol:
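Distribution coefficient D7.4 between 1-octanol and 50 mM MOPS pH 7.4 (mutually saturated). Ligand in aqueous phase at 0.5–1.5 absorbance near 280 nm; octanol added in aliquots, aqueous UV absorbance monitored continuously to equilibrium after each. D = [(A0−A1)/A1]·(Vw/Vo) per addition.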

The species entered for data set [3] is Rattus norvegicus. Description: The compound was tested for % iron mobilization in Fe-Ferritin Loaded Rat model. It counts as functional. Summed up: (§1)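 One hour later chelator given orally at 450 µmol/kg (controls: equal volume water); individual metabolic cages, food returned 1 h post-dose. Killed 24 h after labelling; liver and GI tract with contents and feces gamma-counted. Mean ± SD, n = 5.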

Data set [4] relates to Rattus norvegicus. Kind of data set: The compound was tested in vivo for Iron Mobilization efficacy in Fe-Ferritin Loaded Rat model. It counts as functional. A digest of the protocol:
as §1

For `CCCCc1c(O)c(=O)cc(C)n1C`, the inhibition in data set [1] was found to be 29.6%. The molecule further came in with a logP in data set [2] of 0.9.
In data set [1], `CCn1ccc(=O)c(O)c1C` displayed an inhibition of 58.4%.
As to `CCCCn1ccc(=O)c(O)c1C`, in data set [1], the inhibition was determined as 80%.
Same read-out and setting: the same measure for `CCCCCn1ccc(=O)c(O)c1C`: 90%.
`Cc1cc(=O)c(O)c(CNC(=O)C(C)C)n1C` registered an inhibition in data set [1] of 21%. Besides, in data set [2], the lipophilicity (logP) was -0.35.
Consider `Cc1c(O)c(=O)ccn1C` [DEFERIPRONE], for which, in data set [1], the inhibition was 39.4%. Moreover, the Mobilization in data set [3] is reported as 13.4%. Moreover, the Efficacy in data set [4] was found to be 9.5%.
Regarding `CC(=O)NCCC(=O)NCc1c(O)c(=O)cc(C)n1C`, the inhibition in data set [1] was found to be 3.8%. For the same molecule, in data set [3], the Mobilization is 9.7%. Also, the Efficacy in data set [4] amounted to 5.9%. Besides, the logP in data set [2] was -1.7.
`CC(=O)NCc1c(O)c(=O)cc(C)n1C` registered an inhibition in data set [1] of 18.5%.
As to `CCC(=O)NCc1c(O)c(=O)cc(C)n1C`, the inhibition in data set [1] worked out at 13.5%. In addition, the log partition coefficient (logP) in data set [2] is -0.72.
`Cn1ccc(=O)c(O)c1` gave an inhibition in data set [1] of 59.4%. Also, the logP in data set [2] is -0.6.
Regarding `COCc1c(O)c(=O)cc(C)n1C`, in data set [1], the inhibition is 14.8%. Also, the log partition coefficient (logP) in data set [2] was -0.41.
Turning to `CCCNC(=O)CCC(=O)NCc1c(O)c(=O)cc(C)n1C`, in data set [1], the inhibition came to 2.1%. In addition, the Mobilization in data set [3] is on record as 23.3%. The Efficacy in data set [4] is on record as 19.4%. In data set [2], this molecule showed a log partition coefficient (logP) of -0.701.
Regarding `CCc1c(O)c(=O)ccn1C`, the inhibition in data set [1] was determined as 48.5%. In addition, the lipophilicity (logP) in data set [2] is -0.21.
`CCCCCCn1ccc(=O)c(O)c1C` had an inhibition in data set [1] of 93.2%.
In the case of `CCCCCCCCn1ccc(=O)c(O)c1C`, the inhibition in data set [1] came to 98.7%.
`CCCc1c(O)c(=O)cc(C)n1C` displayed an inhibition in data set [1] of 30%. In data set [2], this molecule displayed a log partition coefficient (logP) of 0.4.

Broadly, the inhibition is the percentage by which the read-out fell short of the control. One may read the logP as the decadic logarithm of the partition coefficient of the neutral form, usually between octanol and water.
